A short description of experiment [1]: Compound was tested for in vitro cytotoxicity in KB cells after 3 days of incubation. Type of experiment: functional. To be noted: Homo sapiens, 72 h, read-out: ED50 (the source's name). The gist of the method: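 KB human tumor cells exposed to drug for 3 days; read-out was cell number. ED50 was taken as the drug concentration giving 50% reduction in cell number. Values are marked as preliminary.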

For experiment [2], the target named is DNA topoisomerase II (Homo sapiens) (UniProt P11388+Q02880). Description: Compound was tested for inhibition against human DNA topoisomerase II. Type of experiment: protein assay. Also on record: concentration or dose not given beside the values. To be noted: concentration not given here.

Structures are written as SMILES. Values after ≈ are worked out from the molar mass of the structure shown.

The record followed here is ChEMBL document CHEMBL1124418, “Antitumor agents. 100. Inhibition of human DNA topoisomerase II by cytotoxic ether and ester derivatives of podophyllotoxin and alpha-peltatin” (1989).

For orientation: inhibition means the change of the read-out against control, counted positive when it falls. With `CCCC(=O)Oc1c2c(cc3c1OCO3)[C@@H](c1cc(OC)c(O)c(OC)c1)[C@H]1C(=O)OC[C@@H]1C2`, the EC50 in experiment [1] was 0.004 µg/mL (≈ 0.0085 µM). Moreover, the inhibition in experiment [2] worked out at 25%.
In the case of `COc1cc([C@@H]2c3cc4c(c(OC(=O)Cc5ccccc5)c3C[C@H]3COC(=O)[C@@H]32)OCO4)cc(OC)c1O`, the EC50 in experiment [1] worked out at 0.01 µg/mL (≈ 0.0193 µM).
For the compound `COc1cc([C@@H]2c3cc4c(c(O[C@@H]5O[C@@H](CO)[C@@H](O)[C@H](O)[C@@H]5O)c3C[C@H]3COC(=O)[C@@H]32)OCO4)cc(OC)c1O`, the EC50 in experiment [1] amounted to 1.1 µg/mL (≈ 1.96 µM). The compound further had an inhibition in experiment [2] of 25%.
For `COc1cc([C@@H]2c3cc4c(c(OC(=O)CCC(=O)O)c3C[C@H]3COC(=O)[C@@H]32)OCO4)cc(OC)c1O`, the EC50 in experiment [1] worked out at 0.01 µg/mL (≈ 0.02 µM). This compound also displayed an inhibition in experiment [2] of 0%.
For `CCO[C@@H]1c2cc3c(cc2[C@@H](c2cc(OC)c(O)c(OC)c2)[C@H]2C(=O)OC[C@@H]21)OCO3`, the EC50 in experiment [1] came to 1.1 µg/mL (≈ 2.57 µM). Also, the inhibition in experiment [2] came out at 25%.
Turning to `COc1cc([C@@H]2c3cc4c(cc3[C@@H](OC(=O)Cc3ccccc3)[C@H]3COC(=O)[C@H]23)OCO4)cc(OC)c1O`, in experiment [1], the EC50 is 0.00028 µg/mL (≈ 0.00054 µM).
With `COc1cc([C@@H]2c3cc4c(cc3[C@@H](O)[C@H]3COC(=O)[C@H]23)OCO4)cc(OC)c1O` [4'-DEMETHYLEPIPODOPHYLLOTOXIN], the EC50 in experiment [1] was found to be 0.06 µg/mL (≈ 0.15 µM). The compound also displayed an inhibition in experiment [2] of 50%.
For `C/C=C\C(=O)O[C@@H]1c2cc3c(cc2[C@@H](c2cc(OC)c(O)c(OC)c2)[C@H]2C(=O)OC[C@@H]21)OCO3`, the EC50 in experiment [1] was 0.9 µg/mL (≈ 1.92 µM).
With `COc1cc([C@@H]2c3cc4c(c(O)c3C[C@H]3COC(=O)[C@@H]32)OCO4)cc(OC)c1O`, the EC50 in experiment [1] was 0.09 µg/mL (≈ 0.225 µM). For the same compound, the inhibition in experiment [2] came to 0%.
For the compound `CCS[C@@H]1c2cc3c(cc2[C@@H](c2cc(OC)c(O)c(OC)c2)[C@H]2C(=O)OC[C@@H]21)OCO3`, in experiment [1], the EC50 was determined as 1.1 µg/mL (≈ 2.47 µM). For the same compound, the inhibition in experiment [2] worked out at 25%.
On to `COc1cc([C@@H]2c3cc4c(c(OC(C)=O)c3C[C@H]3COC(=O)[C@@H]32)OCO4)cc(OC)c1O`, for which, in experiment [1], the EC50 stood at 0.01 µg/mL (≈ 0.0226 µM). For the same compound, in experiment [2], the inhibition stood at 0%.
With `COc1cc([C@@H]2c3cc4c(c(OC(=O)OCc5ccccc5)c3C[C@H]3COC(=O)[C@@H]32)OCO4)cc(OC)c1O`, the EC50 in experiment [1] came to 0.01 µg/mL (≈ 0.0187 µM). This compound also showed an inhibition in experiment [2] of 25%.
Turning to `COc1cc([C@@H]2c3cc4c(c(O[C@@H]5O[C@H]6CO[C@@H](c7cccs7)O[C@H]6[C@H](O)[C@@H]5O)c3C[C@H]3COC(=O)[C@@H]32)OCO4)cc(OC)c1O`, in experiment [1], the EC50 was found to be 2 µg/mL (≈ 3.05 µM). In experiment [2], this compound had an inhibition of 25%.
For `COc1cc([C@@H]2c3cc4c(c(O[C@@H]5O[C@H]6CO[C@@H](C)O[C@H]6[C@H](O)[C@@H]5O)c3C[C@H]3COC(=O)[C@@H]32)OCO4)cc(OC)c1O`, the EC50 in experiment [1] was 2 µg/mL (≈ 3.4 µM).
In the case of `COc1cc([C@@H]2c3cc4c(c(OC)c3C[C@H]3COC(=O)[C@@H]32)OCO4)cc(OC)c1O`, in experiment [1], the EC50 came out at 0.001 µg/mL (≈ 0.00241 µM). For the same compound, the inhibition in experiment [2] is 25%.
Turning to `COc1cc([C@@H]2c3cc4c(cc3[C@@H](OC(C)=O)[C@H]3COC(=O)[C@H]23)OCO4)cc(OC)c1O`, the EC50 in experiment [1] was determined as 0.2 µg/mL (≈ 0.452 µM). The compound further yielded an inhibition in experiment [2] of 25%.
`COc1cc([C@@H]2c3cc4c(cc3[C@@H](OC)[C@H]3COC(=O)[C@H]23)OCO4)cc(OC)c1O`: the EC50 in experiment [1] was determined as 1.1 µg/mL (≈ 2.65 µM). For the same compound, the inhibition in experiment [2] turned out to be 25%.
Turning to `COc1cc([C@@H]2c3cc4c(cc3[C@@H](OC(=O)c3ccccc3C(=O)O)[C@H]3COC(=O)[C@H]23)OCO4)cc(OC)c1O`, the EC50 in experiment [1] was 0.8 µg/mL (≈ 1.46 µM).
`COc1cc([C@@H]2c3cc4c(cc3[C@@H](O[C@@H]3O[C@@H]5CO[C@@H](C)O[C@H]5[C@H](O)[C@H]3O)[C@H]3COC(=O)[C@H]23)OCO4)cc(OC)c1O` [ETOPOSIDE]: the EC50 in experiment [1] stood at 0.12 µg/mL (≈ 0.204 µM). For the same compound, the inhibition in experiment [2] was > 88%.
`CCC(=O)O[C@@H]1c2cc3c(cc2[C@@H](c2cc(OC)c(O)c(OC)c2)[C@H]2C(=O)OC[C@@H]21)OCO3`: in experiment [1], the EC50 came to 1 µg/mL (≈ 2.19 µM). Besides, in experiment [2], the inhibition was 0%.
The corresponding values for `CCC(=O)Oc1c2c(cc3c1OCO3)[C@@H](c1cc(OC)c(O)c(OC)c1)[C@H]1C(=O)OC[C@@H]1C2` are 0.005 µg/mL (≈ 0.011 µM) and 25%.
For the compound `COc1cc([C@@H]2c3cc4c(cc3[C@@H](OC(=O)CCC(=O)O)[C@H]3COC(=O)[C@H]23)OCO4)cc(OC)c1O`, the EC50 in experiment [1] was found to be 1 µg/mL (≈ 2 µM). In addition, the inhibition in experiment [2] stood at 0%.
